pIC50: −log10 of the molar value. Converted amounts (≈) assume the structure as drawn.

The target of one data set is T1, Melanin-concentrating hormone receptor 1 (Homo sapiens, UniProt Q99705). Nature of the data set: Displacement of [125I]MCH from human MCHR1 expressed in CHO cells after 1 hr by scintillation counting.
T1 sequence (Q99705 whole entry): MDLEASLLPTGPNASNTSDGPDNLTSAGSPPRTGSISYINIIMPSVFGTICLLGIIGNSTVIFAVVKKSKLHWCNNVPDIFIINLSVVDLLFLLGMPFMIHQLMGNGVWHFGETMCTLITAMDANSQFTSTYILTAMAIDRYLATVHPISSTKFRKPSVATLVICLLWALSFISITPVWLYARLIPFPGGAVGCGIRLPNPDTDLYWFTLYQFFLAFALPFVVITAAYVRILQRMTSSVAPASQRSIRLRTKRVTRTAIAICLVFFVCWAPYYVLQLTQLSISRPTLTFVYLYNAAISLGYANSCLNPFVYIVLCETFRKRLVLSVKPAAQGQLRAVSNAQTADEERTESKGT
Conditions: not given
Type of data set: cell-based. The procedure, abridged: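 CHO cell membranes stably expressing human or rat MCHR1 incubated 1 h at room temperature with [125I]MCH(4−19) and compound at various concentrations. Filtration through GF/C glass filters, bound radioactivity counted by scintillation. IC50 from one experiment in duplicate.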
For orientation: Loss of bound radioactivity is the signal in a displacement assay; it reports binding, not function.
By pIC50 is commonly meant the IC50 on a negative log10 scale, so that one unit is a factor of ten. Take `O=C(Nc1cc2ncc(CN3CCCC3)cc2cc1Cl)c1ccc(-c2ccc(F)cc2)cc1`: the pIC50 was 8.85.
Molecule `COc1ccc(-c2ccc(C(=O)Nc3ccc4cc(CN5CCCC5)cnc4c3C)cc2)cc1` gave a pIC50 of 9.28.
On to `Cc1ccc(C2CCN(C(=O)Nc3ccc4cc(CN5CCCC5)cnc4c3)CC2)cc1`, for which the pIC50 was 7.64.
Molecule `O=C(Nc1ccc2cc(CN3CCCC3)cnc2c1)N1CCC(c2ccccc2)CC1` showed a pIC50 of 7.00.
The same measure, in the same setting: next, `O=C(Nc1ccc2cc(CN3CCCC3)cnc2c1)c1ccc(-c2ccc(Cl)cc2)nc1`: 8.39; `O=C(Nc1ccc2cc(CN3CCCC3)ccc2c1)c1ccc(-c2ccc(F)cc2)cc1`: 9.12.
Molecule `O=C(Nc1ccc2cc(CN3CCCC3)cnc2c1)c1ccc(-c2ccc(Cl)cc2)cc1` gave a pIC50 of 9.13.

For the next data set, the target named is T1, Melanin-concentrating hormone receptor 1. Nature of the data set: Antagonist activity at human MCHR1 expressed in CHO cells assessed as inhibition of MCH-induced [3H]arachidonic acid release […] by liquid scintillation counting. Type of data set: functional, cell-based. The following applies: in the assay text read “45 mins” for “16 hrs”. Summed up: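 Human MCHR1-CHO cells seeded at 50 000/well, cultured 1 day, then loaded with [3H]arachidonic acid (0.2 μCi/well) for 16 h. Washed with DMEM containing 20 mM HEPES pH 7.4 and 0.2% BSA. Compound preincubated 30 min at 37 °C, MCH added, 45 min incubation, medium radioactivity by liquid scintillation.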
`O=C(Nc1cc2ncc(CN3CCCC3)cc2cc1Cl)c1ccc(-c2ccc(F)cc2)cc1`: the negative-log IC50 (pIC50) was 7.92.
Still for that read-out and setting: next, `COc1ccc(-c2ccc(C(=O)Nc3ccc4cc(CN5CCCC5)cnc4c3C)cc2)cc1`: 8.37.
Consider `O=C(Nc1ccc2cc(CN3CCCC3)cnc2c1)c1ccc(-c2ccc(Cl)cc2)nc1`, for which the pIC50 is 7.85.
As to `O=C(Nc1ccc2cc(CN3CCCC3)ccc2c1)c1ccc(-c2ccc(F)cc2)cc1`, the pIC50 was 8.05.
For the molecule `O=C(Nc1ccc2cc(CN3CCCC3)cnc2c1)c1ccc(-c2ccc(Cl)cc2)cc1`, the pIC50 was 8.07.

The target in the next data set is T2, 5-hydroxytryptamine receptor 2C (Homo sapiens, UniProt P28335).
T2 sequence (P28335 whole entry): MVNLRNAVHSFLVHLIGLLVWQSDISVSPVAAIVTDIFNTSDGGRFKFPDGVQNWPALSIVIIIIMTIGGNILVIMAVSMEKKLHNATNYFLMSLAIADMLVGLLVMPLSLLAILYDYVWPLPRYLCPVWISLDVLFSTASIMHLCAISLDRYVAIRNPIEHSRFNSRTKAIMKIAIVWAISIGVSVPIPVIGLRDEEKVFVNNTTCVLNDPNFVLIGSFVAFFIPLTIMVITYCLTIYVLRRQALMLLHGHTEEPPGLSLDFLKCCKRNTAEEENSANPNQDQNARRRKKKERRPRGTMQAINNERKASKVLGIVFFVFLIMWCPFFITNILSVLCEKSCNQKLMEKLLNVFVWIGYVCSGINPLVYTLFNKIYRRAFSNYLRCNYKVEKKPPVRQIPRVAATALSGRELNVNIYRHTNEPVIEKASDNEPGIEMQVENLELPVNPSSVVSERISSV
Nature of the data set: Displacement of [3H]mesulergine from human 5HT2C receptor expressed in CHO cells after 1 hr by scintillation counting.
Conditions: not given
Format: cell-based. Summed up:
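Membranes from CHO cells stably expressing human 5-HT2c incubated 1 h at room temperature with [3H]mesulergine and compound at various concentrations. Terminated by GF/C filtration, filter radioactivity counted by scintillation. IC50 from one experiment in duplicate.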
As to `O=C(Nc1cc2ncc(CN3CCCC3)cc2cc1Cl)c1ccc(-c2ccc(F)cc2)cc1`, the pIC50 is 6.62.
Still for that read-out and setting: next, `COc1ccc(-c2ccc(C(=O)Nc3ccc4cc(CN5CCCC5)cnc4c3C)cc2)cc1`: less than 6.00; `O=C(Nc1ccc2cc(CN3CCCC3)cnc2c1)c1ccc(-c2ccc(Cl)cc2)nc1`: 6.03; `O=C(Nc1ccc2cc(CN3CCCC3)ccc2c1)c1ccc(-c2ccc(F)cc2)cc1`: 6.92.
Molecule `O=C(Nc1ccc2cc(CN3CCCC3)cnc2c1)c1ccc(-c2ccc(Cl)cc2)cc1` had a pIC50 of 6.20.

Tested on in the next data set: not listed separately
Nature of the data set: Solubility of the compound in JP2 solution at 10 mM. Format: physicochemical.
Conditions: not given
The procedure, abridged:
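The 10 mM DMSO solution of compound was added to JP2 until opalescence appeared.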
The term solubility denotes how much of the substance goes into solution per volume. Low values mean a poorly soluble substance, high ones a readily soluble substance. `O=C(Nc1ccc2cc(CN3CCCC3)ccc2c1)c1ccc(-c2ccc(F)cc2)cc1` displayed a solubility of 0.11 µg/mL (≈ 0.259 µM).

For the origin of these results see ChEMBL document CHEMBL2029237, “Melanin-concentrating hormone receptor 1 antagonists. Synthesis and structure-activity relationships of novel 3-(aminomethyl)quinolines” (J Med Chem, 2012).
